Experimental data as given in ChEMBL document CHEMBL5029151, “Conformationally Constrained Peptides with High Affinity to the Vascular Endothelial Growth Factor” (J Med Chem, 2021).
Positions of bridges follow the written chain, without caps; N, C: chain ends. Non-standard residues stand in square brackets, D forms with d. Residues, ends and D or L forms follow the SMILES beside them. Nle = CCCC[C@H](N)C(=O)O; Aib = CC(C)(N)C(=O)O

What was measured:
[1] = Stability in porcine vitreous assessed as increase in life time measured at 10 uM after 10 days by UPLC-MS/MS analysis; assay type: ADME, tissue-based, Sus scrofa, Vitreous humor; settings: pig, 240 h, time 10 day
Procedure, shortened: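 Peptide at 10 µM incubated at 37°C in porcine vitreous containing 1% penicillin/streptomycin, one separate tube per time point. Remaining parent peptide quantified by UPLC-MS/MS at each time point.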

[2] = Binding affinity to VEGF (unknown origin) by microscale thermophoresis assay; set-up: species or system Homo sapiens
Procedure, shortened: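 Microscale thermophoresis with fluorescently labeled VEGF-RED (initial concentration 12 nM), read on a Monolith NT.115 Pico. Peptide and VEGF were measured immediately after mixing, with no incubation. KD derived from the thermophoresis signal.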

[3] = Inhibition of VEGF-mediated in human HUVEC cell proliferation incubated for 48 hrs by MTT assay
Procedure, shortened: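 HUVECs seeded at 25,000/well in medium with 0.5 ng/mL VEGF165 for 48 h, then starved 24 h without VEGF or FBS. Peptide (4, 20, 100, 500 µM) premixed with 50 ng/mL VEGF165 for 2 h at 37°C, then added to cells for 48 h. MTT read-out as percent of no-peptide control OD, fitted to IC50; mean ± SD, n = 3.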

ARPE-19 = assay: Cytotoxicity against human ARPE-19 cells assessed as cell viability up to 20 uM measured after 5 hrs by MTT assay; assay type: cell-based; settings: arpe-19, 5 h
Procedure, shortened: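 ARPE-19 cells seeded at 20,000/well and grown overnight, then washed. Exposed 5 h at 37°C, 7% CO2 to peptide at 0.01–100 µM in complete medium. Medium replaced, cells grown a further 24 h. MTT 4 h at 37°C, formazan dissolved in 10% SDS/0.01 M HCl overnight, A570 read. Viability relative to untreated cells; poly-L-lysine-treated cells as control.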

[4] = Binding affinity to VEGF (unknown origin) incubated for 30 mins by microscale thermophoresis assay; set-up: species or system Homo sapiens
Procedure, shortened: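 Fluorescently labeled VEGF-RED (initial concentration 12 nM) mixed with peptide and incubated 30 min to reach complex equilibrium before microscale thermophoresis on a Monolith NT.115 Pico. KD obtained from the thermophoresis signal.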

SMILES	Stability [1]	Kd [2] [µM]	Kd [4] [µM]	IC50 [3] [µM]	Activity (ARPE-19)
CCCC[C@@H]1NC(=O)[C@H](C(C)C)NC(=O)C(C)(C)NC(=O)[C@H]([C@@H](C)CC)NC(=O)[C@H](CC(=O)O)NC(=O)[C@@H](NC(=O)[C@H](CC(N)=O)NC(=O)[C@@H]2CCCN2C(=O)[C@H](CCC(=O)O)NC(=O)[C@@H](N)C(C)C)CSSC[C@@H](C(=O)N[C@@H](Cc2ccccc2)C(=O)N[C@@H](CCC(=O)O)C(=O)N[C@@H](CCCNC(=N)N)C(=O)N[C@@H](CC(C)C)C(=O)O)NC(=O)[C@H](CCC(=O)O)NC(=O)[C@H](Cc2c[nH]c3ccccc23)NC(=O)[C@H](CCC(=O)O)NC(=O)[C@H](Cc2c[nH]c3ccccc23)NC1=O	Stable	11.8		50	
CCCC[C@@H]1NC(=O)[C@H](C(C)C)NC(=O)[C@H](Cc2c[nH]cn2)NC(=O)[C@H]([C@@H](C)CC)NC(=O)[C@H](CC(=O)O)NC(=O)[C@@H](NC(=O)[C@H](CCCCN)NC(=O)[C@H](CCCCN)NC(=O)C(C)(C)NC(=O)[C@@H](N)CCCCN)CSSC[C@@H](C(=O)N[C@@H](Cc2ccccc2)C(=O)N[C@@H](CCC(=O)O)C(=O)N[C@@H](CCCNC(=N)N)C(=O)N[C@@H](CC(C)C)C(=O)O)NC(=O)[C@H](CCC(=O)O)NC(=O)[C@H](Cc2c[nH]c3ccccc23)NC(=O)[C@H](CCC(=O)O)NC(=O)[C@H](Cc2c[nH]c3ccccc23)NC1=O	Stable	0.54	3	6	
CCCC[C@@H]1NC(=O)[C@H](C(C)C)NC(=O)[C@H](Cc2c[nH]cn2)NC(=O)[C@H]([C@@H](C)CC)NC(=O)[C@H](CC(=O)O)NC(=O)[C@@H](NC(=O)[C@H](CC(N)=O)NC(=O)[C@@H]2CCCN2C(=O)[C@H](CCC(=O)O)NC(=O)[C@@H](N)C(C)C)CSSC[C@@H](C(=O)N[C@@H](Cc2ccccc2)C(=O)N[C@@H](CCC(=O)O)C(=O)N[C@@H](CCCNC(=N)N)C(=O)N[C@@H](CC(C)C)C(=O)O)NC(=O)[C@H](CCC(=O)O)NC(=O)[C@H](Cc2c[nH]c3ccccc23)NC(=O)C(C)(C)NC(=O)[C@H](Cc2c[nH]c3ccccc23)NC1=O (H-VEPNCDIHV[Nle]W[Aib]WECFERL-OH; disulfide 5-15)	Unstable	0.94	0.15	3.5	

The next lines start with results.

Stability [1]	Kd [2] [µM]	Kd [4] [µM]	SMILES	IC50 [3] [µM]	Activity (ARPE-19)
	3.87	0.3	CCCC[C@@H]1NC(=O)[C@H](C(C)C)NC(=O)[C@H](Cc2c[nH]cn2)NC(=O)[C@H]([C@@H](C)CC)NC(=O)[C@H](CC(=O)O)NC(=O)[C@@H](NC(=O)[C@H](CC(N)=O)NC(=O)[C@@H]2CCCN2C(=O)[C@H](CCC(=O)O)NC(=O)[C@@H](N)C(C)C)CSSC[C@@H](C(=O)N[C@@H](Cc2ccccc2)C(=O)N[C@@H](CCC(=O)O)C(=O)N[C@@H](CCCNC(=N)N)C(=O)N[C@@H](CC(C)C)C(=O)O)NC(=O)[C@H](CCC(=O)O)NC(=O)[C@H](Cc2c[nH]c3ccccc23)NC(=O)[C@H](CCC(=O)O)NC(=O)[C@H](Cc2c[nH]c3ccccc23)NC1=O	20	Non-Toxic
	9.97		CCCC[C@@H]1NC(=O)[C@H](C(C)C)NC(=O)[C@H](Cc2c[nH]cn2)NC(=O)[C@H]([C@@H](C)CC)NC(=O)[C@H](CC(=O)O)NC(=O)[C@@H](N)CSSC[C@@H](C(=O)N[C@@H](Cc2ccccc2)C(=O)N[C@@H](CCC(=O)O)C(=O)N[C@@H](CCCNC(=N)N)C(=O)N[C@@H](CC(C)C)C(=O)O)NC(=O)[C@H](CCC(=O)O)NC(=O)[C@H](Cc2c[nH]c3ccccc23)NC(=O)[C@H](CCC(=O)O)NC(=O)[C@H](Cc2c[nH]c3ccccc23)NC1=O	12	
Stable	2.97	0.004	CCCC[C@@H]1NC(=O)[C@H](C(C)C)NC(=O)[C@H](Cc2c[nH]cn2)NC(=O)[C@H]([C@@H](C)CC)NC(=O)[C@H](CC(=O)O)NC(=O)[C@@H](NC(=O)[C@H](CC(N)=O)NC(=O)[C@@H]2CCCN2C(=O)C(C)(C)NC(=O)[C@@H](N)C(C)C)CSSC[C@@H](C(=O)N[C@@H](Cc2ccccc2)C(=O)N[C@@H](CCC(=O)O)C(=O)N[C@@H](CCCNC(=N)N)C(=O)N[C@@H](CC(C)C)C(=O)O)NC(=O)[C@H](CCC(=O)O)NC(=O)[C@H](Cc2c[nH]c3ccccc23)NC(=O)[C@H](CCC(=O)O)NC(=O)[C@H](Cc2c[nH]c3ccccc23)NC1=O	10	
	1.94		CCCC[C@@H]1NC(=O)[C@H](C(C)C)NC(=O)[C@H](Cc2c[nH]cn2)NC(=O)[C@H]([C@@H](C)CC)NC(=O)[C@H](CC(=O)O)NC(=O)[C@@H](NC(=O)[C@H](CC(N)=O)NC(=O)[C@@H](N)C(C)C)CSSC[C@@H](C(=O)N[C@@H](Cc2ccccc2)C(=O)N[C@@H](CCC(=O)O)C(=O)N[C@@H](CCCNC(=N)N)C(=O)N[C@@H](CC(C)C)C(=O)O)NC(=O)[C@H](CCC(=O)O)NC(=O)[C@H](Cc2c[nH]c3ccccc23)NC(=O)[C@H](CCC(=O)O)NC(=O)[C@H](Cc2c[nH]c3ccccc23)NC1=O	4	
